Assay results published in ChEMBL document CHEMBL4219174, “Synthesis and evaluation of 2,9-disubstituted 8-phenylthio/phenylsulfinyl-9H-purine as new EGFR inhibitors” (Bioorg Med Chem, 2018).
Calls of active or inactive are those of the source. The calls are words filed in the database; no cut-off is given here.

Assays:
[1] = system: HCC827; assay: Antiproliferative activity against human HCC827 cells after 72 hrs by MTT assay; format: functional, cell-based; conditions: HCC827, 72 h
[2] = system: NCI-H1975; assay: Antiproliferative activity against human NCI-H1975 cells after 72 hrs by MTT assay; format: functional, cell-based; conditions: NCI-H1975, 72 h
[3] = system: A549; assay: Antiproliferative activity against human A549 cells after 72 hrs by MTT assay; format: functional, cell-based; conditions: A549, 72 h
[4] = Selectivity ratio of IC50 for human NCI-H1975 cells to IC50 for human HCC827 cells; format: functional
[5] = Selectivity ratio of IC50 for human A549 cells to IC50 for human HCC827 cells; format: functional
[6] = molecular target: T1, Epidermal growth factor receptor (Homo sapiens, UniProt P00533); assay: Inhibition of wild type EGFR (unknown origin) using poly (Glu, Tyr) as substrate after 40 mins by kinase-glo plus luminescence assay
T1 sequence (P00533 whole entry): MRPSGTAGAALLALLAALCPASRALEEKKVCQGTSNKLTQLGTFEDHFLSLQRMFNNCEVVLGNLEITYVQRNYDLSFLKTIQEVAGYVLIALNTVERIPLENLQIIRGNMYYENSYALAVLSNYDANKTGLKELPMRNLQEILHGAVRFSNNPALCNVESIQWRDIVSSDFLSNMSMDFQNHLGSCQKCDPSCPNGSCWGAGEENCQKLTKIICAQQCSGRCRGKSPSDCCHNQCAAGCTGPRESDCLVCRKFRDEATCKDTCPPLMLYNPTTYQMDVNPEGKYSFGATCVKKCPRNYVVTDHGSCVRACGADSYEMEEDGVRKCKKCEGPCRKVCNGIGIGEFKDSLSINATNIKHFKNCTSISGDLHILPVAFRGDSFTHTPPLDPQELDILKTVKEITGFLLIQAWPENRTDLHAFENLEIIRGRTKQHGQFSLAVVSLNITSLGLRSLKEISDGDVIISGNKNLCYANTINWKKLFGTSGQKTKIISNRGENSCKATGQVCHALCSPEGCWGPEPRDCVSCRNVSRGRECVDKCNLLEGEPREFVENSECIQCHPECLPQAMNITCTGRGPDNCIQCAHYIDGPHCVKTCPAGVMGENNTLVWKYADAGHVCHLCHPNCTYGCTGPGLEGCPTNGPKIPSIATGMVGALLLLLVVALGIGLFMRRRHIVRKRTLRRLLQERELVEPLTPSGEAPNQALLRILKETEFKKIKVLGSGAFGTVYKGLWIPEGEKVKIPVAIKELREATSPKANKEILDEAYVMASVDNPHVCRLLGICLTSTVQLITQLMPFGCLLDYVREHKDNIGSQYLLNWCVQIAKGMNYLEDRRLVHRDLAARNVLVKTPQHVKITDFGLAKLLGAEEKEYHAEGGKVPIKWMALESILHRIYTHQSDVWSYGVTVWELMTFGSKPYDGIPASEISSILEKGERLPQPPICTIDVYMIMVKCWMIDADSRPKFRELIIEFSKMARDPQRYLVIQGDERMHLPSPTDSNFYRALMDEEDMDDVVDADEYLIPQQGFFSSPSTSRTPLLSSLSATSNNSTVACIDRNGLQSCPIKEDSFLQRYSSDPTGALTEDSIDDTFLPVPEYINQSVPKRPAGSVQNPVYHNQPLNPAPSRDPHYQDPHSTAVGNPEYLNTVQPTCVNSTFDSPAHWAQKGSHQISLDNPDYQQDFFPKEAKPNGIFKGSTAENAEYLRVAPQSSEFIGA

[7] = molecular target: Epidermal growth factor receptor (Homo sapiens, UniProt P00533, L858R/T790M); assay: Inhibition of EGFR L858R/T790M double mutant (unknown origin) using poly (Glu, Tyr) as substrate after 40 mins by kinase-glo plus luminescence assay
Chain of Epidermal growth factor receptor (Homo sapiens, UniProt P00533, L858R/T790M) (P00533 25-1210 T790M/L858R limits assumed): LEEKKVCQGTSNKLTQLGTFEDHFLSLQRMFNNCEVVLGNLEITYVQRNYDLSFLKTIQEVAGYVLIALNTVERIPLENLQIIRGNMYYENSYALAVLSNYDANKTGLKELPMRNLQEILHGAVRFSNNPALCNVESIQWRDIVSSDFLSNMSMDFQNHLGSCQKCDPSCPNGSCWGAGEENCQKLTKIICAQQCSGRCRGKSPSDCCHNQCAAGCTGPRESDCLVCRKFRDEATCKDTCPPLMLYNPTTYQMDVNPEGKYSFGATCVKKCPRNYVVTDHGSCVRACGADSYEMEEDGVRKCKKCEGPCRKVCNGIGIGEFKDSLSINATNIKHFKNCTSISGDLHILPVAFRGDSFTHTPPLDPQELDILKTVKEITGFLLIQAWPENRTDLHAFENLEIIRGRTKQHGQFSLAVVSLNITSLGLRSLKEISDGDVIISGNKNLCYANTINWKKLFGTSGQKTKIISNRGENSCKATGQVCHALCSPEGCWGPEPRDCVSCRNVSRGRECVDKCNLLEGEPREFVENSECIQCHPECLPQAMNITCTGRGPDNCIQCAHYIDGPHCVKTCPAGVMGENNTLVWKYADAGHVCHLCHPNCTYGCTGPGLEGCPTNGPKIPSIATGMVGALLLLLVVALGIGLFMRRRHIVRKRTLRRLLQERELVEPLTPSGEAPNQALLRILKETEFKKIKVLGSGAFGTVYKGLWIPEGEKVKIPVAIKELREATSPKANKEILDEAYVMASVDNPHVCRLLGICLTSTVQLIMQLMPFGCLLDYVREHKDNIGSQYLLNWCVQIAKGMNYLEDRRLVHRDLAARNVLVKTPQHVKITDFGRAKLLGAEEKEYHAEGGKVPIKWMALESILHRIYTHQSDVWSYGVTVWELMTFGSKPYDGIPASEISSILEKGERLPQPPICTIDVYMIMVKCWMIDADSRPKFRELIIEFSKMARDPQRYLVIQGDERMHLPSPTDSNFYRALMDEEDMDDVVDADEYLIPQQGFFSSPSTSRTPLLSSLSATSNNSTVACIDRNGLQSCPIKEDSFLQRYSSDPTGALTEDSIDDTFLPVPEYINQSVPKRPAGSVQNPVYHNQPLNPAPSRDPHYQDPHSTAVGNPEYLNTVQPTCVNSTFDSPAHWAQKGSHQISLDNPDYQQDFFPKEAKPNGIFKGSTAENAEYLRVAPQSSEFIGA

[8] = molecular target: Epidermal growth factor receptor (Homo sapiens, UniProt P00533, C797S/L858R/T790M); assay: Inhibition of EGFR L858R/T790M/C797S triple mutant (unknown origin) using poly (Glu, Tyr) as substrate after 40 mins by kinase-glo plus luminescence assay
Chain of Epidermal growth factor receptor (Homo sapiens, UniProt P00533, C797S/L858R/T790M) (P00533 25-1210 T790M/C797S/L858R limits assumed): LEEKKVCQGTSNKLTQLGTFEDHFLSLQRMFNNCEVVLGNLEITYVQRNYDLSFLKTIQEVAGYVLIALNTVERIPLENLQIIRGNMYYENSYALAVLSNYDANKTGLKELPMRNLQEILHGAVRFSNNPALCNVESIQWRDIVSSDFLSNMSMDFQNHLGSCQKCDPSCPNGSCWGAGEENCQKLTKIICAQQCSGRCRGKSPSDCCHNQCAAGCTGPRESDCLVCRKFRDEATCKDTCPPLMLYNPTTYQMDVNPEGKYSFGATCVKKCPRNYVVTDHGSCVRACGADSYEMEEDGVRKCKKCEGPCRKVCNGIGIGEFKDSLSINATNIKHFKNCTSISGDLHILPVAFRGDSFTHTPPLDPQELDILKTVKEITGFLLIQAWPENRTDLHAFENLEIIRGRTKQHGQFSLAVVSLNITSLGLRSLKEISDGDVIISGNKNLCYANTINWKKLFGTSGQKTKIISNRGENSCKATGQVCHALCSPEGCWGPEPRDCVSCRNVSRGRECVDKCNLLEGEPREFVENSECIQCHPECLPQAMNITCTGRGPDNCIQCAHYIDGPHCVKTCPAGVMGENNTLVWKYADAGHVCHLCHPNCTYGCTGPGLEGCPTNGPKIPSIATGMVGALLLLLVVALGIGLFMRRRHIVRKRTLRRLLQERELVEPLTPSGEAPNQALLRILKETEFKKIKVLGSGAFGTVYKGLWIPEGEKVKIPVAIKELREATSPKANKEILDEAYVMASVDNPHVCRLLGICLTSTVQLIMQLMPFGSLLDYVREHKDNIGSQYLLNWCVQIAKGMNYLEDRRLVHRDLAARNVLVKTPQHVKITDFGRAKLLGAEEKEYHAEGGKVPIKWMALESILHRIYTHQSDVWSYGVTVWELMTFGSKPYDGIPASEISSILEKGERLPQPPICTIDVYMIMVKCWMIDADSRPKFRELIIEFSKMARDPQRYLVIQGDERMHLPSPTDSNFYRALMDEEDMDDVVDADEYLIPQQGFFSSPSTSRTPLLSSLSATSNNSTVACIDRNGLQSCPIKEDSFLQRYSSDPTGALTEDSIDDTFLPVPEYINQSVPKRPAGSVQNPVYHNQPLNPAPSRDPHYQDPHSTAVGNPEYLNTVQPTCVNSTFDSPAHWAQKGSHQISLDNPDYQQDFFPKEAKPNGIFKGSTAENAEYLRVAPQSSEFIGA

[9] = system: HCC827; assay: Antiproliferative activity against human HCC827 cells at 1 uM after 72 hrs by MTT assay relative to control; format: functional; conditions: for Emax at 1 µM: Homo sapiens, HCC827, 72 h
Procedure, shortened: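 Human lung carcinoma HCC827 cells (EGFR Del E746-A750) were tested by MTT colorimetric assay, with gefitinib and AZD9291 as positive controls. The read-out was percent growth inhibition at a single fixed concentration.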

[10] = molecular target: T1, Epidermal growth factor receptor; assay: Inhibition of EGFR auto-phosphorylation in human HCC827 cells after 8 hrs by Western blot analysis; format: cell-based
[11] = system: HCC827; assay: Anti-tumor activity against human HCC827 cells xenografted in nude Balb/c mouse assessed as tumor growth inhibition at 5 mg/kg, po administered once daily for 20 days measured once in three days till day 21; format: functional, organism-based
Procedure, shortened: (§1)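 HCC827 (EGFR Del E746-A750) xenografts in nude mice, n = 6 per group. Oral dosing at 1 or 5 mg/kg once daily for 20 days, compared against a vehicle group. Read-outs were tumor growth curves and body weight over the treatment period, plus final tumor weight after 20 days. Significance was tested vs vehicle.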

[12] = system: Mus musculus; assay: Toxicity in nude Balb/c mouse xenografted with human HCC827 cells assessed as increase in body weight at 5 mg/kg, po administered once daily for 20 days measured every day till day 21; format: organism-based; conditions: in vivo, 480 h; procedure, shortened: as §1

Row | IC50 [1] [nM] | IC50 [2] [nM] | IC50 [3] [nM] | Compound | further results
1 | 8830 | – | – | CN1CCN(c2ccc(Nc3ncc4nc(SCc5cccnc5)n(C5CC5)c4n3)cc2)CC1 | –
2 | 47.8 | 6260 | 4850 | CN(C)CCOc1ccc(Nc2ncc3nc(Sc4ccc(F)cc4)n(C4CCOCC4)c3n2)cc1 | Ratio IC50 [4]: 131; Ratio IC50 [5]: 101; IC50 [6]: 2.5 nM; IC50 [7]: 189 nM; IC50 [8]: 114 nM
3 | 517 | – | – | CN1CCN(c2ccc(Nc3ncc4nc(SCc5cccnc5)n(C5CCCC5)c4n3)cc2)CC1 | –
4 | 359 | – | – | CN(C)CCOc1ccc(Nc2ncc3nc([S+]([O-])c4cccc(F)c4)n(C4CCOCC4)c3n2)cc1 (stereo not drawn) | –
5 | 838 | – | – | CN1CCN(c2ccc(Nc3ncc4nc([S+]([O-])c5ccccc5)n(CC5CC5)c4n3)cc2)CC1 (stereo not drawn) | –
6 | 1330 | – | – | CN(C)CCN(C)c1ccc(Nc2ncc3nc([S+]([O-])c4ccccc4)n(C4CCOCC4)c3n2)cc1 (stereo not drawn) | –
7 | 1630 | – | – | CN1CCN(c2ccc(Nc3ncc4nc([S+]([O-])c5ccccc5)n(C5CC5)c4n3)cc2)CC1 (stereo not drawn) | –
8 | 411 | – | – | CN1CCN(c2ccc(Nc3ncc4nc([S+]([O-])c5ccccc5)n(C5CCOCC5)c4n3)cc2)CC1 (stereo not drawn) | –
9 | 304 | – | – | CN1CCN(c2ccc(Nc3ncc4nc(Sc5ccccc5)n(C5CC5)c4n3)cc2)CC1 | –
10 | 64.7 | 5110 | > 10000 | CN1CCN(c2ccc(Nc3ncc4nc([S+]([O-])c5ccccc5)n(C5CCCC5)c4n3)cc2)CC1 (stereo not drawn) | Ratio IC50 [4]: 79; Ratio IC50 [5]: >154
11 | 500 | – | – | CN1CCN(c2ccc(Nc3ncc4nc(SCc5cccnc5)n(C5CCOCC5)c4n3)cc2)CC1 | –
12 | 44.3 | 9610 | > 10000 | CN(C)CCOc1ccc(Nc2ncc3nc(Sc4ccccc4)n(C4CCOCC4)c3n2)cc1 | Ratio IC50 [4]: 217; Ratio IC50 [5]: >226; IC50 [8]: 556 nM; Emax at 1 µM [9]: 78%
13 | 29.4 | 4990 | > 10000 | CN(C)C1CCN(c2ccc(Nc3ncc4nc(Sc5ccccc5)n(C5CCOCC5)c4n3)cc2)CC1 | Ratio IC50 [4]: 170; Ratio IC50 [5]: >340; IC50 [6]: 1.6 nM; IC50 [7]: 104 nM; IC50 [8]: 331 nM; Emax at 1 µM [9]: 81%; inhibition [10]: Dose-dependent effect; TGI [11]: Active; Activity [12]: Non-Toxic
14 | 140 | – | – | CN1CCC(Oc2ccc(Nc3ncc4nc(Sc5ccccc5)n(C5CCOCC5)c4n3)cc2)CC1 | –
15 | > 10000 | – | – | CN1CCN(c2ccc(Nc3ncc4nc([S+]([O-])Cc5cccnc5)n(C5CCOCC5)c4n3)cc2)CC1 (stereo not drawn) | –
16 | 2350 | – | – | CN1CCN(c2ccc(Nc3ncc4nc([S+]([O-])Cc5cccnc5)n(C5CCCC5)c4n3)cc2)CC1 (stereo not drawn) | –

Row | IC50 [1] [nM] | IC50 [2] [nM] | IC50 [3] [nM] | Compound | further results
17 | 433 | – | – | CN1CCN(c2ccc(Nc3ncc4nc([S+]([O-])Cc5ccccc5)n(C5CCOCC5)c4n3)cc2)CC1 (stereo not drawn) | –
18 | 660 | – | – | CN1CCN(c2ccc(Nc3ncc4nc(Sc5ccccc5)n(CC5CC5)c4n3)cc2)CC1 | –
19 | 1290 | – | – | CN(C)C1CCN(c2ccc(Nc3ncc4nc([S+]([O-])c5ccccc5)n(C5CCOCC5)c4n3)cc2)CC1 (stereo not drawn) | –
20 | 290 | – | – | CC(C)n1c(Sc2ccccc2)nc2cnc(Nc3ccc(N4CCN(C)CC4)cc3)nc21 | –
21 | 499 | – | – | CN(C)CCN(C)c1ccc(Nc2ncc3nc(Sc4ccccc4)n(C4CCOCC4)c3n2)cc1 | –
22 | 50.3 | > 10000 | > 10000 | CN(C)CCOc1ccc(Nc2ncc3nc([S+]([O-])c4ccccc4)n(C4CCOCC4)c3n2)cc1 (stereo not drawn) | Ratio IC50 [4]: >198; Ratio IC50 [5]: >198
23 | 42.6 | 2260 | 2940 | CN1CCN(c2ccc(Nc3ncc4nc(Sc5ccccc5)n(C5CCOCC5)c4n3)cc2)CC1 | Ratio IC50 [4]: 53; Ratio IC50 [5]: 69; IC50 [8]: 892 nM
24 | 268 | – | – | CN1CCN(c2ccc(Nc3ncc4nc([S+]([O-])c5ccccc5)n([C@H]5CC[C@H](O)CC5)c4n3)cc2)CC1 (stereo partly drawn) | –
25 | 553 | – | – | CN(C)CCOc1ccc(Nc2ncc3nc([S+]([O-])c4ccc(F)cc4)n(C4CCOCC4)c3n2)cc1 (stereo not drawn) | –
26 | 35.9 | – | – | CN1CCN(c2ccc(Nc3ncc4nc(Nc5ccccc5)n(C5CCCC5)c4n3)cc2)CC1 | Emax at 1 µM [9]: 70%
27 | 853 | – | – | CN1CCC(Oc2ccc(Nc3ncc4nc([S+]([O-])c5ccccc5)n(C5CCOCC5)c4n3)cc2)CC1 (stereo not drawn) | –
28 | 51.4 | 2770 | 3360 | CN(C)CCOc1ccc(Nc2ncc3nc(Sc4cccc(F)c4)n(C4CCOCC4)c3n2)cc1 | Ratio IC50 [4]: 54; Ratio IC50 [5]: 65; IC50 [8]: 805 nM
29 | 42.6 to 47.9 | 1320 | 426 | CN1CCN(c2ccc(Nc3ncc4nc(Sc5ccccc5)n([C@H]5CC[C@H](O)CC5)c4n3)cc2)CC1 | Ratio IC50 [4]: 31; Ratio IC50 [5]: 10; IC50 [8]: 529 nM
30 | 106 | – | – | CN1CCN(c2ccc(Nc3ncc4nc(SCc5ccccc5)n(C5CCOCC5)c4n3)cc2)CC1 | –
31 | 214 | – | – | CC(C)n1c([S+]([O-])c2ccccc2)nc2cnc(Nc3ccc(N4CCN(C)CC4)cc3)nc21 (stereo not drawn) | –
32 | 51.2 | 5580 | 237 | CN1CCN(c2ccc(Nc3ncc4nc(Sc5ccccc5)n(C5CCCC5)c4n3)cc2)CC1 | Ratio IC50 [4]: 109; Ratio IC50 [5]: 5

Row | Compound | IC50 [1] [nM] | IC50 [2] [nM] | IC50 [3] [nM] | further results
33 | C=CC(=O)Nc1cc(Nc2nccc(-c3cn(C)c4ccccc34)n2)c(OC)cc1N(C)CCN(C)C [OSIMERTINIB] | 25.4 to 43.1 | […] | 486 | Emax [9]: 73%
